Laboratory results from ChEMBL document CHEMBL1629687, “Minigenome-based reporter system suitable for high-throughput screening of compounds able to inhibit Ebolavirus replication and/or transcription” (Antimicrob Agents Chemother, 2010).

What was measured:
Ebolavirus = assay: Antiviral activity against Ebolavirus infected in african green monkey COS1 cells assessed as inhibition of viral replication after 32 hrs by luciferase reporter gene assay; format: functional, COS-1
In short: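 Ebola minigenome assay, not live virus: COS-1 cells in suspension were batch-transfected with minireplicon and NP/VP35/L support plasmids, then plated in 96-well format. Compounds in DMSO were added at 10 μM final; DMSO-only wells served as controls. Luciferase was read after 32 h. Percent inhibition = 1 − (compound-well signal / mean DMSO-well signal) × 100.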

[1] = Cytotoxicity against african green monkey COS1 cells assessed as reduction in cell viability after 32 hrs by luminescent assay; format: cell-based, COS-1; settings: chlorocebus aethiops, read-out: INH
In short: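 Parallel plates of batch-transfected COS-1 cells received the same compounds in DMSO (10 μM final). Cell viability was measured with the CellTiter-Glo luminescent assay to flag cytotoxicity.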

| SMILES | inhibition (INH) (Ebolavirus) | cytotoxicity at 32 h [1] |
| --- | --- | --- |
| CC[C@H]1CN2CCc3cc(OC)c(OC)cc3[C@@H]2C[C@@H]1C[C@H]1NCCc2cc(O)c(OC)cc21.Cl.Cl [CEPHAELINE DIHYDROCHLORIDE] | 99% | 14% |
| COc1cccc2c1C(=O)c1c(O)c3c(c(O)c1C2=O)C[C@@](O)(C(=O)CO)C[C@@H]3O[C@H]1C[C@H](N)[C@H](O)[C@H](C)O1.Cl [DOXORUBICIN HYDROCHLORIDE] | 97% | 25% |
| Cc1c2ccncc2c(C)c2c1[nH]c1ccccc12 [ELLIPTECINE] | 99% | 8% |
| CC[C@H]1CN2CCc3cc(OC)c(OC)cc3[C@@H]2C[C@@H]1C[C@H]1NCCc2cc(OC)c(OC)cc21.Cl.Cl [EMETINE HYDROCHLORIDE] | 99% | 3% |
| O=C1C=C2C(=CCOC2O)O1 (configuration not stated) [PATULIN] | 89% | 20% |
| CC[C@@H](C(=O)[C@@H](C)[C@@H](O)[C@H](C)[C@@H]1O[C@@H]([C@@H](CC)C(=O)O)CC[C@@H]1C)[C@H]1O[C@]2(C=C[C@@H](O)[C@]3(CC[C@@](C)([C@H]4CC[C@](O)(CC)[C@H](C)O4)O3)O2)[C@H](C)C[C@@H]1C [SALINOMYCIN] | 86% | 17% |
